Read-outs that look alike come from different tables or passages of the source. Values belong to the compound of their own block, whether it stands above or below them.
Experiments:
HepG2 xenograft = assay: In vivo antitumor activity, HepG2 xenograft model; parameters: species or system SPF BALB/c nude mice
In short: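 HepG2 xenografts in SPF BALB/c nude mice, randomised into vehicle, low-dose (10 mg kg−1), high-dose (20 mg kg−1) and paclitaxel (5 mg kg−1) groups. All were injected in 5% DMSO/saline (v/v). Tumours were measured twice weekly in two dimensions to give volume, mean ± SD, n = 6. The relative tumour increment rate (T/C, %) was taken at day 41.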

[1] = tested on: HepG2 (human liver cancer cells); assay: MTT antiproliferative assay, HepG2; assay type: cell-based; conditions: read-out: IC50 HepG2
In short: (§1)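 MTT assay on HepG2, SK-OV-3, NCI-H460, BEL-7404 and normal HL-7702 cells, with 5-fluorouracil and cisplatin run alongside as positive controls.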

[2] = tested on: SK-OV-3 (human ovarian cancer cells); assay: MTT antiproliferative assay, SK-OV-3; assay type: cell-based; conditions: read-out: IC50 SKOV-3
In short: as §1

[3] = tested on: NCI-H460 (human large cell lung cancer cells); assay: MTT antiproliferative assay, NCI-H460; assay type: cell-based; conditions: read-out: IC50 NCI-H460
In short: as §1

[4] = tested on: BEL-7404 (human liver cancer cells); assay: MTT antiproliferative assay, BEL-7404; assay type: cell-based; conditions: read-out: IC50 BEL-7404, 48 h, mean ± SD of three experiments
In short: as §1

[5] = tested on: HL-7702 (human liver normal cells); assay: MTT cytotoxicity assay, HL-7702 normal cells; assay type: cell-based; conditions: L02, 48 h, read-out: IC50 HL-7702
In short: as §1

[6] = MTT, 48 h, mean ± SD of three experiments

Structure (SMILES): CC(=O)O[C@H]1C(=O)[C@@]2(C)[C@H]([C@H](OC(=O)c3ccccc3)[C@]3(O)C[C@H](OC(=O)[C@H](O)[C@@H](NC(=O)c4ccccc4)c4ccccc4)C(C)=C1C3(C)C)[C@]1(OC(C)=O)CO[C@@H]1C[C@@H]2O [Paclitaxel, paclitaxel]
T/C value (relative tumor increment rate) (HepG2 xenograft; 5 mg kg^−1 dose): 19.0%
effect on tumour volume in mice (HepG2 xenograft; 3a1 10 and 20 mg kg^−1, paclitaxel 5 mg kg^−1, compared with control): significantly inhibited the increase in the tumour volume

Structure (SMILES): N.N.[Cl][Pt][Cl] [Cisplatin, cisplatin]
IC50 [1, 6]: 10.1 ± 0.71 µM
IC50 [2, 6]: 15.6 ± 1.7 µM
IC50 [3, 6]: 20.4 ± 0.5 µM
IC50 [4]: 14.7 ± 0.66 µM

IC50 ([1]; Homo sapiens, HepG2, 48 h): 32 ± 0.56 µM
IC50 ([2]; Homo sapiens, SK-OV-3, 48 h): 26.3 ± 0.57 µM
IC50 ([3]; Homo sapiens, NCI-H460, 48 h): 45.4 ± 0.94 µM
Structure (SMILES): O=c1[nH]cc(F)c(=O)[nH]1 [5-FU, 5-fluorouracil]
IC50 [5]: 58.7 ± 2.31 µM
